Data: ChEMBL document CHEMBL1122690, “Synthesis of potential antifilarial agents. 1-(5-Benzoylbenzimidazol-2-yl)-3-alkyl- and -arylureas” (1984)

Columns and labels:
Type in all cases: functional
Brugia pahangi [1] = assay: Antifilarial activity (percent reduction of live Brugia pahangi at necropsy relative to controls) was evaluated at dose of 100 mg/kg/day administered subcutaneously; conditions: route subcutaneous
Outline: (§1)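 Male jirds (Meriones unguiculatus) carrying adult Brugia pahangi and Litomosoides carinii. Infection was by intraperitoneal inoculation of 24-25 L. carinii larvae 76–133 days before treatment, followed by 49-50 immature B. pahangi. Dosing was daily for 5 days. Necropsy was 55–70 days after the first dose, with a search of the pleural and peritoneal cavities. Live adult worms were scored as % reduction versus controls, usually averaged over 3 animals.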

Litomosoides carinii [2] = assay: Antifilarial activity (percent reduction of live Litomosoides carinii at necropsy relative to controls) was evaluated at dose of 100 mg/kg/day administered subcutaneously; conditions: route subcutaneous; outline: as §1
Litomosoides carinii [3] = assay: Antifilarial activity (percent reduction of live Litomosoides carinii at necropsy relative to controls) was evaluated at dose of 6.25 mg/kg/day administered subcutaneously; conditions: route subcutaneous; outline: as §1
Litomosoides carinii [4] = assay: Antifilarial activity (percent reduction of live Litomosoides carinii at necropsy relative to controls) was evaluated at dose of 25 mg/kg/day administered subcutaneously; conditions: route subcutaneous; outline: as §1
Brugia pahangi [5] = assay: Antifilarial activity (percent reduction of live Brugia pahangi at necropsy relative to controls) was evaluated at dose of 6.25 mg/kg/day administered subcutaneously; conditions: route subcutaneous; outline: as §1
Brugia pahangi [6] = assay: Antifilarial activity (percent reduction of live Brugia pahangi at necropsy relative to controls) was evaluated at dose of 25 mg/kg/day administered subcutaneously; conditions: route subcutaneous; outline: as §1
Litomosoides carinii [7] = assay: Antifilarial activity (percent reduction of live Litomosoides carinii at necropsy relative to controls) was evaluated at dose of 1.56 mg/kg/day administered subcutaneously; conditions: route subcutaneous; outline: as §1
Brugia pahangi [8] = assay: Antifilarial activity (percent reduction of live Brugia pahangi at necropsy relative to controls) was evaluated at dose of 1.56 mg/kg/day administered subcutaneously; conditions: route subcutaneous; outline: as §1
Litomosoides carinii [9] = assay: Antifilarial activity (percent reduction of live Litomosoides carinii at necropsy relative to controls) was evaluated at dose of 100 mg/kg/day administered perorally; conditions: route oral; in the assay text read “25 mg/kg/day” for “100 mg/kg/day”; outline: as §1

| Structure (SMILES) | Reduction (Brugia pahangi [1]) | Reduction (Litomosoides carinii [2]) | other results |
| --- | --- | --- | --- |
| CCCNC(=O)Nc1nc2cc(C(=O)c3ccccc3)ccc2[nH]1 | 0% | 0% |  |
| CN1CCN(C(=O)Nc2nc3cc(C(=O)c4ccccc4)ccc3[nH]2)CC1 | 0% | 0% |  |
| O=C(NCCO)Nc1nc2cc(C(=O)c3ccccc3)ccc2[nH]1 | 15% | 20% |  |
| O=C(Nc1ccc(Cl)c(Cl)c1)Nc1nc2cc(C(=O)c3ccccc3)ccc2[nH]1 | 0% | 9% |  |
| CN(C)C(=O)Nc1nc2cc(C(=O)c3ccccc3)ccc2[nH]1 | 100% | 100% | Reduction (Litomosoides carinii [3]): 61%; Reduction (Litomosoides carinii [4]): 87%; Reduction (Brugia pahangi [5]): 0%; Reduction (Brugia pahangi [6]): 0% |
| O=C(Nc1ccc(F)cc1)Nc1nc2cc(C(=O)c3ccccc3)ccc2[nH]1 | 6% | 66% |  |
| O=C(Nc1nc2cc(C(=O)c3ccccc3)ccc2[nH]1)Nc1ccccc1[N+](=O)[O-] | 6% | 0% |  |
| Cc1ccc(NC(=O)Nc2nc3cc(C(=O)c4ccccc4)ccc3[nH]2)cc1 | 0% | 27% |  |
| Cc1cccc(NC(=O)Nc2nc3cc(C(=O)c4ccccc4)ccc3[nH]2)c1 | 0% | 0% |  |
| O=C(Nc1ccc([N+](=O)[O-])cc1)Nc1nc2cc(C(=O)c3ccccc3)ccc2[nH]1 | 9% | 0% |  |
| O=C(Nc1nc2cc(C(=O)c3ccccc3)ccc2[nH]1)Nc1ccccc1F | 0% | 0% |  |
| O=C(Nc1cccc([N+](=O)[O-])c1)Nc1nc2cc(C(=O)c3ccccc3)ccc2[nH]1 | 0% | 32% |  |
| O=C(Nc1ccccc1)Nc1nc2cc(C(=O)c3ccccc3)ccc2[nH]1 | 0% | 66% |  |
| COC(=O)Nc1nc2cc(C(=O)c3ccccc3)ccc2[nH]1 [MEBENDAZOLE] |  |  | Reduction (Litomosoides carinii [3]): 100%; Reduction (Litomosoides carinii [4]): 100%; Reduction (Brugia pahangi [5]): 100%; Reduction (Brugia pahangi [6]): 100%; Reduction (Litomosoides carinii [7]): 97%; Reduction (Brugia pahangi [8]): 12.5% |
| Cc1ccc(C(=O)Nc2ccc(S(=O)(=O)O)c3cc(S(=O)(=O)O)cc(S(=O)(=O)O)c23)cc1NC(=O)c1cccc(NC(=O)Nc2cccc(C(=O)Nc3cc(C(=O)Nc4ccc(S(=O)(=O)O)c5cc(S(=O)(=O)O)cc(S(=O)(=O)O)c45)ccc3C)c2)c1 [SURAMIN] |  |  | Reduction (Litomosoides carinii [9]): 71% |
